≈ marks a conversion by molar mass, not a printed value. Calls of active or inactive are those of the source. The calls are words filed in the database; no cut-off is given here.
Columns and labels:
Escherichia coli = assay: Antibacterial activity against Escherichia coli MC1061 measured after overnight incubation by broth double-dilution method; assay type: functional
Procedure, shortened: (§1)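 MIC by broth double-dilution in liquid Mueller-Hinton medium. Values are reported in µg/mL.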

Staphylococcus aureus [1] = assay: Antibacterial activity against methicillin-resistant Staphylococcus aureus G1 measured after overnight incubation by broth double-dilution method; assay type: functional; procedure, shortened: as §1
Staphylococcus aureus [2] = assay: Antibacterial activity against methicillin-resistant Staphylococcus aureus G12 measured after overnight incubation by broth double-dilution method; assay type: functional; procedure, shortened: as §1
[3] = system: Staphylococcus epidermidis; assay: Antibacterial activity against Staphylococcus epidermidis ATCC 12228 measured after overnight incubation by broth double-dilution method; assay type: functional
Procedure, shortened: (§2)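 MIC by broth double-dilution in Mueller-Hinton medium. Re-testing at the time-kill inoculum used 1×10^6 CFU/mL.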

Staphylococcus aureus [4] = assay: Antibacterial activity against methicillin-resistant Staphylococcus aureus BRS3 measured after overnight incubation by broth double-dilution method; assay type: functional; procedure, shortened: as §1
Staphylococcus aureus [5] = assay: Antibacterial activity against methicillin-resistant Staphylococcus aureus ATCC 33591 measured after overnight incubation by broth double-dilution method; assay type: functional; procedure, shortened: as §1
Listeria monocytogenes = assay: Antibacterial activity against Listeria monocytogenes ATCC 19115 measured after overnight incubation by broth double-dilution method; assay type: functional; procedure, shortened: as §2
Mus musculus = species on record: Mus musculus; assay: Cytotoxicity against mouse RBCs assessed as hemolysis at 0.24 to 31.2 ug/ml measured after 1 hr; assay type: toxicity; conditions: erythrocyte
Procedure, shortened: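 Murine red blood cells were exposed to compounds at various concentrations, with amikacin as a control. Percent hemolysis was scored against untreated cells (0%) and 1% Triton X (100%).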

Enterococcus faecalis [6] = assay: Antibacterial activity against Enterococcus faecalis ATCC 29212 measured after overnight incubation by broth double-dilution method; assay type: functional; procedure, shortened: as §2
Enterococcus = assay: Antibacterial activity against Vancomycin-resistant Enterococcus measured after overnight incubation by broth double-dilution method; assay type: functional; procedure, shortened: as §1
Staphylococcus aureus [7] = assay: Antibacterial activity against methicillin-resistant Staphylococcus aureus NRS4 measured after overnight incubation by broth double-dilution method; assay type: functional; procedure, shortened: as §1
Staphylococcus aureus [8] = assay: Antibacterial activity against methicillin-sensitive Staphylococcus aureus ATCC 25923 measured after overnight incubation by broth double-dilution method; assay type: functional; procedure, shortened: as §1
Staphylococcus aureus [9] = assay: Antibacterial activity against methicillin-resistant Staphylococcus aureus C19 measured after overnight incubation by broth double-dilution method; assay type: functional; procedure, shortened: as §1
Staphylococcus aureus [10] = assay: Antibacterial activity against methicillin-resistant Staphylococcus aureus USA300 measured after overnight incubation by broth double-dilution method; assay type: functional; procedure, shortened: as §1
Staphylococcus aureus [11] = assay: Antibacterial activity against methicillin-resistant Staphylococcus aureus C16 measured after overnight incubation by broth double-dilution method; assay type: functional; procedure, shortened: as §1
Staphylococcus aureus [12] = assay: Antibacterial activity against methicillin-resistant Staphylococcus aureus S22 measured after overnight incubation by broth double-dilution method; assay type: functional; procedure, shortened: as §1
Klebsiella pneumoniae = assay: Antibacterial activity against Klebsiella pneumoniae ATCC 27736 measured after overnight incubation by broth double-dilution method; assay type: functional; procedure, shortened: as §1
Acinetobacter baumannii = assay: Antibacterial activity against Acinetobacter baumannii ATCC 19606 measured after overnight incubation by broth double-dilution method; assay type: functional; procedure, shortened: as §2
Staphylococcus aureus [13] = assay: Antibacterial activity against methicillin-resistant Staphylococcus aureus S17 measured after overnight incubation by broth double-dilution method; assay type: functional; procedure, shortened: as §1
Staphylococcus aureus [14] = assay: Antibacterial activity against methicillin-resistant Staphylococcus aureus 1 measured after overnight incubation by broth double-dilution method; assay type: functional; procedure, shortened: as §1
Staphylococcus aureus [15] = assay: Antibacterial activity against methicillin-resistant Staphylococcus aureus C1 measured after overnight incubation by broth double-dilution method; assay type: functional; procedure, shortened: as §1
Staphylococcus aureus [16] = assay: Antibacterial activity against methicillin-resistant Staphylococcus aureus 2 measured after overnight incubation by broth double-dilution method; assay type: functional; procedure, shortened: as §1
[17] = system: Mycolicibacterium smegmatis; assay: Antibacterial activity against Mycobacterium smegmatis MC2-155 measured after overnight incubation by broth double-dilution method; assay type: functional; conditions: str. MC2 155; procedure, shortened: as §1
Staphylococcus aureus [18] = assay: Antibacterial activity against methicillin-resistant Staphylococcus aureus C7 measured after overnight incubation by broth double-dilution method; assay type: functional; procedure, shortened: as §1
Staphylococcus aureus [19] = assay: Antibacterial activity against methicillin-resistant Staphylococcus aureus USA600 measured after overnight incubation by broth double-dilution method; assay type: functional; procedure, shortened: as §1
[20] = system: Staphylococcus epidermidis; assay: Antibacterial activity against Staphylococcus epidermidis ATCC 35984 measured after overnight incubation by broth double-dilution method; assay type: functional; conditions: RP62A; procedure, shortened: as §2
Staphylococcus aureus [21] = assay: Antibacterial activity against methicillin-resistant Staphylococcus aureus NRS77 measured after overnight incubation by broth double-dilution method; assay type: functional; procedure, shortened: as §1
[22] = Cytotoxicity against mouse RBCs assessed as hemolysis up to […] measured after 1 hr; assay type: toxicity, Erythrocyte; conditions: mouse red blood cells, read-out: Activity
Staphylococcus aureus [23] = assay: Antibacterial activity against methicillin-resistant Staphylococcus aureus G14 measured after overnight incubation by broth double-dilution method; assay type: functional; procedure, shortened: as §1
Pseudomonas aeruginosa = assay: Antibacterial activity against Pseudomonas aeruginosa ATCC 27853 measured after overnight incubation by broth double-dilution method; assay type: functional; procedure, shortened: as §2
Staphylococcus aureus [24] = assay: Antibacterial activity against methicillin-resistant Staphylococcus aureus G6 measured after overnight incubation by broth double-dilution method; assay type: functional; procedure, shortened: as §1
Salmonella enterica = assay: Antibacterial activity against Salmonella enterica ATCC 14028 measured after overnight incubation by broth double-dilution method; assay type: functional; procedure, shortened: as §2
Staphylococcus aureus [25] = assay: Antibacterial activity against methicillin-resistant Staphylococcus aureus S14 measured after overnight incubation by broth double-dilution method; assay type: functional; procedure, shortened: as §1
Staphylococcus aureus [26] = assay: Antibacterial activity against methicillin-resistant Staphylococcus aureus C14 measured after overnight incubation by broth double-dilution method; assay type: functional; procedure, shortened: as §1
Staphylococcus aureus [27] = assay: Antibacterial activity against methicillin-resistant Staphylococcus aureus NRS51 measured after overnight incubation by broth double-dilution method; assay type: functional; procedure, shortened: as §1
[28] = Cytotoxicity against HEK293 cells assessed as cell death up to 10 ug/ml measured after 24 hrs by resazurin dye-based fluorescence analysis relative to untreated control; assay type: toxicity; conditions: human, hek293, 24 h
Enterococcus faecalis [29] = assay: Antibacterial activity against Enterococcus faecalis ATCC 49533 measured after overnight incubation by broth double-dilution method; assay type: functional; procedure, shortened: as §2
Staphylococcus aureus [30] = assay: Antibacterial activity against methicillin-resistant Staphylococcus aureus S22 using 1 10^6CFU/ml measured after overnight incubation by broth double-dilution method; assay type: functional
Staphylococcus aureus [31] = assay: Antibacterial activity against methicillin-resistant Staphylococcus aureus USA200 measured after overnight incubation by broth double-dilution method; assay type: functional; procedure, shortened: as §1
Staphylococcus aureus [32] = assay: Antibacterial activity against methicillin-resistant Staphylococcus aureus C2 measured after overnight incubation by broth double-dilution method; assay type: functional; procedure, shortened: as §1
Enterococcus faecium = assay: Antibacterial activity against Enterococcus faecium BM4105-RF measured after overnight incubation by broth double-dilution method; assay type: functional; procedure, shortened: as §1
Enterobacter cloacae = assay: Antibacterial activity against Enterobacter cloacae ATCC 13047 measured after overnight incubation by broth double-dilution method; assay type: functional; conditions: subsp. cloacae ATCC 13047; procedure, shortened: as §1
Staphylococcus aureus [33] = assay: Antibacterial activity against methicillin-resistant Staphylococcus aureus S24 measured after overnight incubation by broth double-dilution method; assay type: functional; procedure, shortened: as §1
Staphylococcus aureus [34] = assay: Antibacterial activity against methicillin-sensitive Staphylococcus aureus ATCC 29213 measured after overnight incubation by broth double-dilution method; assay type: functional; procedure, shortened: as §1
[35] = system: Staphylococcus epidermidis; assay: Antibiofilm activity against Staphylococcus epidermidis ATCC 35984 assessed as reduction of biofilm at […] ug/ml measured after 24 hrs by crystal violet staining based method relative to control; assay type: functional, RP62A; design: scale not given: the % may be the effect or the level left
Staphylococcus aureus [36] = assay: Antibacterial activity against methicillin-resistant Staphylococcus aureus USA100 measured after overnight incubation by broth double-dilution method; assay type: functional; procedure, shortened: as §1

Compound `CC(C)c1cccc(-n2sc3ccccc3c2=O)c1` has an MIC (Escherichia coli) of 15.6 µg/mL (≈ 57.9 µM), an MIC (Staphylococcus aureus [1]) of at most 0.25 µg/mL and an MIC (Staphylococcus aureus [2]) of 0.5 µg/mL (≈ 1.86 µM). For the same compound, the MIC [3] was over 125 µg/mL, the MIC (Staphylococcus aureus [4]) was 1 µg/mL (≈ 3.71 µM) and the MIC (Staphylococcus aureus [5]) was at most 0.25 µg/mL. The MIC (Listeria monocytogenes) was 1 µg/mL (≈ 3.71 µM), the Activity (Mus musculus) was “Non-Toxic” and the MIC (Enterococcus faecalis [6]) was over 125 µg/mL. It also gave an MIC (Enterococcus) of at most 0.25 µg/mL, an MIC (Staphylococcus aureus [7]) of 1 µg/mL (≈ 3.71 µM) and an MIC (Staphylococcus aureus [8]) of 0.5 µg/mL (≈ 1.86 µM). It also gave an MIC (Staphylococcus aureus [9]) of at most 0.25 µg/mL, an MIC (Staphylococcus aureus [10]) of at most 0.25 µg/mL and an MIC (Staphylococcus aureus [11]) of at most 0.25 µg/mL. It also gave an MIC (Staphylococcus aureus [12]) of 1 µg/mL (≈ 3.71 µM), an MIC (Klebsiella pneumoniae) of over 125 µg/mL and an MIC (Acinetobacter baumannii) of 31.3 µg/mL (≈ 116 µM). For the same compound, the MIC (Staphylococcus aureus [13]) was at most 0.25 µg/mL, the MIC (Staphylococcus aureus [14]) was at most 0.25 µg/mL and the MIC (Staphylococcus aureus [15]) was at most 0.25 µg/mL. The MIC (Staphylococcus aureus [16]) was at most 0.25 µg/mL, the MIC [17] was 1 µg/mL (≈ 3.71 µM) and the MIC (Staphylococcus aureus [18]) was at most 0.25 µg/mL. For the same compound, the MIC (Staphylococcus aureus [19]) was at most 0.25 µg/mL, the MIC [20] was 0.25 µg/mL (≈ 0.928 µM) and the MIC (Staphylococcus aureus [21]) was 0.5 µg/mL (≈ 1.86 µM). For the same compound, the hemolysis at 1 h [22] was at most 20%, the MIC (Staphylococcus aureus [23]) was 0.5 µg/mL (≈ 1.86 µM) and the MIC (Pseudomonas aeruginosa) was over 125 µg/mL. It also gave an MIC (Staphylococcus aureus [24]) of 0.5 µg/mL (≈ 1.86 µM), an MIC (Salmonella enterica) of over 125 µg/mL and an MIC (Staphylococcus aureus [25]) of at most 0.25 µg/mL. It also gave an MIC (Staphylococcus aureus [26]) of 0.5 µg/mL (≈ 1.86 µM), an MIC (Staphylococcus aureus [27]) of at most 0.25 µg/mL and an Activity [28] of over 20%. For the same compound, the MIC (Enterococcus faecalis [29]) was over 125 µg/mL, the Activity (Staphylococcus aureus [30]) was “Active” and the MIC (Staphylococcus aureus [31]) was 0.5 µg/mL (≈ 1.86 µM). For the same compound, the MIC (Staphylococcus aureus [32]) was at most 0.25 µg/mL, the MIC (Enterococcus faecium) was 3.9 µg/mL (≈ 14.5 µM) and the MIC (Enterobacter cloacae) was over 125 µg/mL. The MIC (Staphylococcus aureus [33]) was at most 0.25 µg/mL, the MIC (Staphylococcus aureus [34]) was at most 0.25 µg/mL and the Activity [35] was 50 - 60%. For the same compound, the MIC (Staphylococcus aureus [36]) was 0.5 µg/mL (≈ 1.86 µM).

Reference: ChEMBL document CHEMBL3864121, “Development of ebsulfur analogues as potent antibacterials against methicillin-resistant Staphylococcus aureus” (Bioorg Med Chem, 2016)
